Reference: the RNAGym collection of RNA variant scans (doi:10.1126/science.aae0568)
Fewer inactive variants are shown than the library holds.

B1: tRNA (parent)
chain: GUUCCGUUGGCGUAAUGGUAACGCGUCUCCCUCCUAAGGAGAAGACUGCGGGUUCGAGUCCCGUACGGAACG

Variants of: B1
Experiment: yeast fitness relative to wild type (ratio to wild type); higher = fitter; tRNA-Arg(CCU), competitive growth, 37 C, YPD
Method in brief: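 Changes in genotype frequencies gave Darwinian fitness relative to wild type. Frequencies were read by 100-nucleotide paired-end sequencing of gene amplicons before and after pooled Saccharomyces cerevisiae strains, carrying tRNA-Arg(CCU) gene variants at the native locus, were competed in YPD at 37°C for 24 hours in six replicates. A genotype was kept only with ≥ 100 starting reads, and estimates < 0.5 were set to 0.5.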
For A43U G68A, the yeast fitness was 0.669. A43U G68C gave a yeast fitness of 0.815. For A43G A45G C55U, the yeast fitness was ≤ 0.5. For A43U C46A, the yeast fitness was 0.98. Variant A43U C46G has a yeast fitness of 0.829. In the case of A43G A70C, the yeast fitness is reported as 1.02. A43G A70G gave a yeast fitness of 0.977. Variant A43G A70U has a yeast fitness of 1.01. A43G U64G showed a yeast fitness of 0.64. With A43G A45C G51A the yeast fitness was ≤ 0.5. For A43U A57C G58A, the yeast fitness was ≤ 0.5. Variant A43C C62U has a yeast fitness of 0.93. G44C G63C showed a yeast fitness of 0.623. Work on G44A C60G yielded a yeast fitness of 0.667. A43C A57U gave a yeast fitness of 0.678. With A43U G48C U54C C60A U64A the yeast fitness was ≤ 0.5. In the case of A45C C46G G51C, the yeast fitness is reported as 0.546. For A43U A65U C66A, the yeast fitness was ≤ 0.5. Variant A42U C49U G50A has a yeast fitness of 0.651. With A43C G52C C55U A69C the yeast fitness was ≤ 0.5. G44C G56A C66U showed a yeast fitness of 0.634. In the case of A43G C46G G56C, the yeast fitness is reported as ≤ 0.5. A45C U53A showed a yeast fitness of 0.727. In the case of A45C U53C, the yeast fitness is reported as 0.823. Work on G44A C46U C62U yielded a yeast fitness of 0.723. Work on A43U G52C yielded a yeast fitness of 0.6. In the case of A43U G52A, the yeast fitness is reported as 0.663. In the case of A43C G48A A57C G68U, the yeast fitness is reported as 0.701. With A45C C55G the yeast fitness was 0.528. In the case of A42U G50A A65C, the yeast fitness is reported as ≤ 0.5. In the case of A43G U54C, the yeast fitness is reported as 0.905. G44A A45U gave a yeast fitness of 0.885. With A45C C49G G58C the yeast fitness was ≤ 0.5. In the case of A43G U53G C55A G56C A57G G58A U59G C60U A65C, the yeast fitness is reported as ≤ 0.5. A43U A69U showed a yeast fitness of 0.904. In the case of A45C U47A C66U, the yeast fitness is reported as 0.595. Work on A43G A45U G63A yielded a yeast fitness of 0.613. A43G G48C C55G showed a yeast fitness of 0.597. In the case of G44C G50C U54G C61G, the yeast fitness is reported as 0.568. For G44A C49G, the yeast fitness was 0.714. In the case of A43G G50A G68U, the yeast fitness is reported as ≤ 0.5. With A45C C60U A70G the yeast fitness was 0.683. For A45C C46G G68A, the yeast fitness was 0.678. With A43U G48A C61G A70C the yeast fitness was ≤ 0.5. G44A U54C gave a yeast fitness of 0.723. A43U G48A U53A showed a yeast fitness of 0.506. A43G U47A showed a yeast fitness of 0.88. Work on A43G U47C yielded a yeast fitness of 1.04. With G44A C55U G63A the yeast fitness was ≤ 0.5. For G44C G50C U54G C61G U64C, the yeast fitness was ≤ 0.5. With A42U A45U C49G U53A the yeast fitness was ≤ 0.5. For A43C U59C, the yeast fitness was 0.828. G44C A69G gave a yeast fitness of 1.04. A43U C62G C66A A69C showed a yeast fitness of 0.67. Work on A43U A57C yielded a yeast fitness of 0.726. Work on A43U G67C yielded a yeast fitness of 0.778. Variant A43U G67U has a yeast fitness of 0.87. Variant A43U G67A has a yeast fitness of 0.79. In the case of A45G A65G A70C, the yeast fitness is reported as 0.666. G44A A65C gave a yeast fitness of 1.05. G44A A65U gave a yeast fitness of 0.816. With A43G U64A A69U the yeast fitness was 0.648. With A43U C46A A69C the yeast fitness was 0.734. Work on A42U G67C yielded a yeast fitness of 0.69. Work on G44A G63C yielded a yeast fitness of 0.826. In the case of G44A G63A, the yeast fitness is reported as 0.97. Work on A42G G58A yielded a yeast fitness of 0.879. For A42U C61U A70C, the yeast fitness was 0.709. Work on G44C G52A yielded a yeast fitness of 0.833. With A42U G44C A65C the yeast fitness was ≤ 0.5. With A43G A65C the yeast fitness was 0.79. For A43C G52A, the yeast fitness was 0.887. A43G A57C A65U gave a yeast fitness of 0.511. In the case of A42U G50A C60G, the yeast fitness is reported as 0.614. With A42G G51U A70C the yeast fitness was ≤ 0.5. For A43C C55U C66G, the yeast fitness was ≤ 0.5. With A43U C61G the yeast fitness was 0.716. With A43U C61U the yeast fitness was 0.969. For A43G U47A C55A, the yeast fitness was ≤ 0.5. A43U G48U showed a yeast fitness of 0.77. In the case of A43U G48A, the yeast fitness is reported as 1.01. For A45C A57U C60U A65C, the yeast fitness was ≤ 0.5. In the case of G44A A57U, the yeast fitness is reported as 0.635.
